ChEMBL document CHEMBL1131121, “Inactivation of S-adenosyl-L-homocysteine hydrolase and antiviral activity with 5',5',6',6'-tetradehydro-6'-deoxy-6'-halohomoadenosine analogues (4'-haloacetylene analogues derived from adenosine)” (J Med Chem, 1998)
Converted amounts (≈) assume the structure as drawn.

How the values were obtained:
E6SM [1] = assay: concentration required to inhibit vaccinia virus-induced cytopathicity by 50% in E6SM cells; type: functional, cell-based; settings: Homo sapiens
Procedure, shortened: (§1)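 Assay measured inhibition of virus-induced cytopathicity in confluent E6SM, HeLa or Vero monolayers. Cells were inoculated with 100 CCID50 of virus for 1 h adsorption, then unbound virus was removed. Cultures were incubated with serial compound concentrations (400, 200, 100 … µg/mL). Cytopathicity was scored once virus control cultures reached complete CPE, and the 50% effective concentration was derived.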

Adenosylhomocysteinase [2] = molecular target: T1, Adenosylhomocysteinase (Homo sapiens, UniProt P23526); assay: Inhibition of S-adenosyl-homocysteine hydrolase at 0.1 uM concentration was determined from enzyme activity remaining; values are per cent of control
Target sequence in this assay (P23526 2-432 limits assumed): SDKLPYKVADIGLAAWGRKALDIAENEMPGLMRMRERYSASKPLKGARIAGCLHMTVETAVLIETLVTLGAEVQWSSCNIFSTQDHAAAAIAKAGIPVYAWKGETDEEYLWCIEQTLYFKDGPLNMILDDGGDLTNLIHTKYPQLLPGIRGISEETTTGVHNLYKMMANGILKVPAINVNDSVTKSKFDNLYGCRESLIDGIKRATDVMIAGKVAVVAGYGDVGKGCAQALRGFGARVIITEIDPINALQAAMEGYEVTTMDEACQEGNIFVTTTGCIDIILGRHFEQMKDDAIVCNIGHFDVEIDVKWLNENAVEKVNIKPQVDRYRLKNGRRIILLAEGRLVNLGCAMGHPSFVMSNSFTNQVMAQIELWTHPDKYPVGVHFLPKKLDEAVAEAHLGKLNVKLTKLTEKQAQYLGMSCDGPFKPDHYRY

HeLa [3] = assay: concentration required to inhibit RSV-induced cytopathicity by 50% in HeLa cells; type: functional, cell-based; settings: Homo sapiens; procedure, shortened: as §1
Vero [4] = assay: concentration required to inhibit Coxsackie virus B4-induced cytopathicity by 50% in Vero cells; type: functional, cell-based; settings: Chlorocebus sabaeus; procedure, shortened: as §1
E6SM [5] = assay: concentration required to inhibit HSV-2(G)-induced cytopathicity by 50% in E6SM cells; type: functional, cell-based; settings: Homo sapiens; procedure, shortened: as §1
Adenosylhomocysteinase [6] = molecular target: T1, Adenosylhomocysteinase; assay: (§2) Kinetic constant calculated from the pseudo-first-order rate constant(k app) for S-adenosyl-homocysteine hydrolase inactivation
Procedure, shortened: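 Recombinant human placental AdoHcy hydrolase (25 nM) preincubated with 0–100 µM inhibitor in buffer A (50 mM potassium phosphate, pH 7.2, 1 mM EDTA) at 37 °C for 0–5 min. Residual activity then measured in the synthetic direction (Ado 1 mM, Hcy 5 mM, 37 °C, 5 min; AdoHcy by reverse-phase HPLC). k_app taken from log remaining activity vs time; k2 and Ki from Kitz–Wilson analysis.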
Target sequence in this assay (P23526 whole entry): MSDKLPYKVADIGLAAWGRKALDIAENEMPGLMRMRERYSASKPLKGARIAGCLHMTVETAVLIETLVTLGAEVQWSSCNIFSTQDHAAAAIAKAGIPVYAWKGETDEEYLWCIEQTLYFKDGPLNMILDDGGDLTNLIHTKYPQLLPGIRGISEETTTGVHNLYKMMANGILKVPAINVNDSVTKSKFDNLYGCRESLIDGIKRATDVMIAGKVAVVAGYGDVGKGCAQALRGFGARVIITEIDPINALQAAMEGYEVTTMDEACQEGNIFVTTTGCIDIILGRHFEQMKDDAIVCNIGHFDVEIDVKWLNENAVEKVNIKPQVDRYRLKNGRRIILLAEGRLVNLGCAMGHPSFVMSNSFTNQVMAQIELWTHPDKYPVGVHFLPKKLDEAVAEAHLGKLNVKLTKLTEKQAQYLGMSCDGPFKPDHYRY

HeLa [7] = assay: Minimum inhibitory concentration (MIC) required to elicit a microscopically visible alteration of cell morphology in HeLa cells; type: functional; settings: Homo sapiens
Adenosylhomocysteinase [8] = molecular target: T1, Adenosylhomocysteinase; assay: as §2; remark: listed apart in the source
Procedure, shortened: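 For time-dependent inactivation, enzyme (25 nM) was incubated with various inhibitor concentrations in buffer A at 37 °C for 0–5 min, then residual synthetic-direction activity was assayed by HPLC. k_app was taken from the log(remaining activity) versus time plot. k2 and Ki were derived from k_app and [I] by the Kitz–Wilson method.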
Target sequence in this assay (P23526 2-432 limits assumed): as the sequence (P23526 2-432 limits assumed) above

Vero [9] = assay: concentration required to inhibit parainfluenza-3 virus-induced cytopathicity by 50% in Vero cells; type: functional, cell-based; settings: Chlorocebus sabaeus; procedure, shortened: as §1
Adenosylhomocysteinase [10] = molecular target: T1, Adenosylhomocysteinase; assay: Inhibition of S-adenosyl-homocysteine hydrolase at 10 uM concentration was determined from enzyme activity remaining; values are per cent of control
Target sequence in this assay (P23526 2-432 limits assumed): as above

E6SM [11] = assay: concentration required to inhibit HSV-1/TK (B2006) or VMW1837-induced cytopathicity by 50% in E6SM cells; type: functional, cell-based; settings: Homo sapiens; procedure, shortened: as §1
HeLa [12] = assay: concentration required to inhibit VSV-induced cytopathicity by 50% in HeLa cells; type: functional, cell-based; settings: Homo sapiens; procedure, shortened: as §1
Vero [13] = assay: concentration required to inhibit Punta Toro virus-induced cytopathicity by 50% in Vero cells; type: functional, cell-based; settings: Chlorocebus sabaeus; procedure, shortened: as §1
Adenosylhomocysteinase [14] = molecular target: T1, Adenosylhomocysteinase; assay: (§3) Enzyme-mediated release of Adenine(Ade) from the compound; type: functional
Procedure, shortened: (§4)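 AdoHcy hydrolase (10 µM) was incubated with 100 µM compound in buffer A at 37 °C for 20 min. At each time point the reaction was stopped with 5 M HClO4 and adenine measured by HPLC. The peak identity was confirmed by co-injection with authentic adenine and by CI/NH3 mass spectrometry.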
Target sequence in this assay (P23526 2-432 limits assumed): as above

Vero [15] = assay: Minimum inhibitory concentration (MIC) required to elicit a microscopically visible alteration of cell morphology in Vero cells; type: functional; settings: Chlorocebus sabaeus
HeLa [16] = assay: concentration required to inhibit Coxsackie virus B4-induced cytopathicity by 50% in HeLa cells; type: functional, cell-based; settings: Homo sapiens; procedure, shortened: as §1
Adenosylhomocysteinase [17] = molecular target: T1, Adenosylhomocysteinase; assay: Effect on the S-adenosyl-homocysteine hydrolase activity; type: functional
Procedure, shortened: (§5)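 Recombinant human placental AdoHcy hydrolase was exposed to 100 µM inhibitor in buffer A (50 mM potassium phosphate, pH 7.2, 1 mM EDTA) at 37 °C for 20 min. Residual activity was measured in the synthetic direction with 1 mM Ado plus 5 mM Hcy for 5 min at 37 °C. The reaction was stopped with HClO4 and AdoHcy quantified by C18 reverse-phase HPLC.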
Target sequence in this assay (P23526 2-432 limits assumed): as above

Adenosylhomocysteinase [18] = molecular target: T1, Adenosylhomocysteinase; assay: Inhibition of S-adenosyl-homocysteine hydrolase at 1 uM concentration was determined from enzyme activity remaining; values are per cent of control
Target sequence in this assay (P23526 2-432 limits assumed): as above

Vero [19] = assay: concentration required to inhibit Sindbis virus -induced cytopathicity by 50% in Vero cells; type: functional, cell-based; settings: Chlorocebus sabaeus; procedure, shortened: as §1
E6SM [20] = assay: concentration required to inhibit VSV-induced cytopathicity by 50% in E6SM cells; type: functional, cell-based; settings: Homo sapiens; procedure, shortened: as §1
Vero [21] = assay: concentration required to inhibit reovirus-1-induced cytopathicity by 50% in Vero cells; type: functional, cell-based; settings: Chlorocebus sabaeus; procedure, shortened: as §1
E6SM [22] = assay: concentration required to inhibit HSV-1(KOS)-induced cytopathicity by 50% in E6SM cells; type: functional, cell-based; settings: Homo sapiens; procedure, shortened: as §1
Adenosylhomocysteinase [23] = molecular target: T1, Adenosylhomocysteinase; assay: NADH content of the enzyme (percentage of total coenzyme) from the compound; type: functional
Procedure, shortened: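 AdoHcy hydrolase (10 µM) in buffer A was incubated with 100 µM compound at 37 °C for 20 min. Conversion of enzyme-bound NAD⁺ to NADH was followed by UV absorbance at 340 nm and quantified against a standard curve. Values are given as % of total coenzyme.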

Adenosylhomocysteinase [24] = molecular target: T1, Adenosylhomocysteinase; assay: Enzyme-mediated release of halide ions from the compound; type: functional
Procedure, shortened: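 Enzyme (10 µM) was incubated with 100 µM compound in buffer A at 37 °C for 20 min and the filtrate collected through a 3000 Mr cutoff device. Cl⁻ and Br⁻ were measured by anion-exchange HPLC with conductivity detection (1.5 mM p-hydroxybenzoic acid/2% methanol, pH 8.5). I⁻ was measured by C18 ion-pair HPLC at 260 nm. All ions were quantified against standard curves.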

E6SM [25] = assay: Minimum inhibitory concentration (MIC) required to elicit a microscopically visible alteration of cell morphology in E6SM cells; type: functional; settings: Homo sapiens
Adenosylhomocysteinase [26] = molecular target: T1, Adenosylhomocysteinase; assay: Inhibition of S-adenosyl-homocysteine hydrolase at 100 uM concentration; procedure, shortened: as §5
Adenosylhomocysteinase [27] = molecular target: T1, Adenosylhomocysteinase; assay: Inhibition of S-adenosyl-homocysteine hydrolase at 100 uM concentration was determined from S-adenosylhomocysteine hydrolase activity remaining; settings: values are per cent of control; procedure, shortened: as §5
Adenosylhomocysteinase [28] = molecular target: T1, Adenosylhomocysteinase; assay: as §3; procedure, shortened: as §4
Adenosylhomocysteinase [29] = molecular target: T1, Adenosylhomocysteinase; assay: Inhibition of S-adenosyl-homocysteine hydrolase at 100 uM concentration was determined from enzyme activity remaining; settings: values are per cent of control; procedure, shortened: as §5
Adenosylhomocysteinase [30] = molecular target: T1, Adenosylhomocysteinase; assay: Inhibition of S-adenosyl-homocysteine hydrolase at 01 uM concentration was determined from enzyme activity remaining
Procedure, shortened: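 Recombinant human placental AdoHcy hydrolase (25 nM) was preincubated with 0–100 µM inhibitor in buffer A (50 mM potassium phosphate, pH 7.2, 1 mM EDTA) at 37 °C for 20 min. Remaining activity was assayed as AdoHcy formed from 1 mM Ado and 5 mM Hcy (5 min, 37 °C), then HClO4 quench and C18 HPLC. Results are given as % activity remaining.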

Vero [31] = assay: concentration required to inhibit reovirus-1 induced cytopathicity by 50% in Vero cells; type: functional, cell-based; settings: Chlorocebus sabaeus; procedure, shortened: as §1

SMILES | EC50 (E6SM [1]) [µM] | residual activity (Adenosylhomocysteinase [2]) [%] | EC50 (HeLa [3]) [µM] | EC50 (Vero [4]) [µM] | EC50 (E6SM [5]) [µM] | Ki (Adenosylhomocysteinase [6]) [µM] | MIC (HeLa [7]) [µM] | k2 (Adenosylhomocysteinase [8]) [min⁻¹] | EC50 (Vero [9]) [µM] | residual activity (Adenosylhomocysteinase [10]) [%] | EC50 (E6SM [11]) [µM] | EC50 (HeLa [12]) [µM] | EC50 (Vero [13]) [µM] | MIC (Vero [15]) [µM] | EC50 (HeLa [16]) [µM] | EC50 (Vero [19]) [µM] | EC50 (E6SM [20]) [µM] | EC50 (Vero [21]) [µM] | EC50 (E6SM [22]) [µM] | MIC (E6SM [25]) [µM] | also measured
Nc1ncnc2c1ncn2C1O[C@H](C#CI)[C@@H](O)[C@H]1O (some centres not stated) | 0.26 | 80 | > 260 | > 104 | > 10 | 1.1 | > 1040 | 0.095 | 2.6 | 8.8 | > 10 | 260 | > 104 | > 180 | > 260 | > 104 | 0.08 | > 0.78 | > 10 | 26 (≈ 10.1 µg/mL) | Release (Adenosylhomocysteinase [14]): 5.7%; Activity (Adenosylhomocysteinase [17]): 1.4%; residual activity (Adenosylhomocysteinase [18]): 44.6%; Total coenzyme (Adenosylhomocysteinase [23]): 96%; Release (Adenosylhomocysteinase [24]): 0%; inhibition (Adenosylhomocysteinase [26]): < 2%
NC(=O)c1ncn([C@@H]2O[C@H](CO)[C@@H](O)[C@H]2O)n1 [RIBAVIRIN] | 192 |  |  | > 1600 | 960 |  | > 1600 |  | 64 |  | 128 | 192 | 64 | > 1600 | 320 | 64 | 192 | 64 | 960 | > 1600 | 
Nc1ncnc2c1ncn2C1O[C@H](C#CBr)[C@@H](O)[C@H]1O (some centres not stated) | 6 | 91 | 210 | > 30 | > 120 | 3.8 | > 300 | 0.49 | 6 | 62.9 | > 120 | 45 | > 30 | > 120 | > 300 | > 30 | 6 | 3 | > 120 | > 300 | residual activity (Adenosylhomocysteinase [27]): 56%; Release (Adenosylhomocysteinase [14]): 28%; Activity (Adenosylhomocysteinase [17]): 49%; residual activity (Adenosylhomocysteinase [18]): 73.2%; Total coenzyme (Adenosylhomocysteinase [23]): 49%; Release (Adenosylhomocysteinase [24]): 70%
Nc1ncnc2c1ncn2C1O[C@H](C#CCl)[C@@H](O)[C@H]1O (some centres not stated) | 140 | 89.3 | > 140 | > 35 | > 140 | 1.7 | > 340 | 0.48 | > 35 | 58.9 | > 140 | > 140 | > 35 | > 140 | > 140 | > 35 | 70 | > 35 | > 140 | > 340 | Release (Adenosylhomocysteinase [28]): 18%; residual activity (Adenosylhomocysteinase [29]): 55%; inhibition (Adenosylhomocysteinase [30]): 64%; Activity (Adenosylhomocysteinase [17]): 47%; Total coenzyme (Adenosylhomocysteinase [23]): 53%; Release (Adenosylhomocysteinase [24]): 28%
NC1=NC(CCCO)N(CCCO)c2[nH]cnc21 (configuration not stated) |  |  |  | > 2000 |  |  | > 2000 |  | 1200 |  |  | 400 | > 2000 | > 1600 | > 2000 | > 2000 |  |  |  |  | EC50 (Vero [31]): 240 µM
